Assay results reported in ChEMBL document CHEMBL1155077, “Kinesin spindle protein (KSP) inhibitors. 9. Discovery of (2S)-4-(2,5-difluorophenyl)-n-[(3R,4S)-3-fluoro-1-methylpiperidin-4-yl]-2-(hydroxymethyl)-N-methyl-2-phenyl-2,5-dihydro-1H-pyrrole-1-carboxamide (MK-0731) for the treatment of taxane-refractory cancer” (J Med Chem, 2008).
Calls of active or inactive are those of the source. The calls are words filed in the database; no cut-off is given here.

Key:
[1] = target: T1, Kinesin-1 heavy chain (Homo sapiens, UniProt P33176); assay: Inhibition of cloned human uKHC
T1 sequence (P33176 whole entry): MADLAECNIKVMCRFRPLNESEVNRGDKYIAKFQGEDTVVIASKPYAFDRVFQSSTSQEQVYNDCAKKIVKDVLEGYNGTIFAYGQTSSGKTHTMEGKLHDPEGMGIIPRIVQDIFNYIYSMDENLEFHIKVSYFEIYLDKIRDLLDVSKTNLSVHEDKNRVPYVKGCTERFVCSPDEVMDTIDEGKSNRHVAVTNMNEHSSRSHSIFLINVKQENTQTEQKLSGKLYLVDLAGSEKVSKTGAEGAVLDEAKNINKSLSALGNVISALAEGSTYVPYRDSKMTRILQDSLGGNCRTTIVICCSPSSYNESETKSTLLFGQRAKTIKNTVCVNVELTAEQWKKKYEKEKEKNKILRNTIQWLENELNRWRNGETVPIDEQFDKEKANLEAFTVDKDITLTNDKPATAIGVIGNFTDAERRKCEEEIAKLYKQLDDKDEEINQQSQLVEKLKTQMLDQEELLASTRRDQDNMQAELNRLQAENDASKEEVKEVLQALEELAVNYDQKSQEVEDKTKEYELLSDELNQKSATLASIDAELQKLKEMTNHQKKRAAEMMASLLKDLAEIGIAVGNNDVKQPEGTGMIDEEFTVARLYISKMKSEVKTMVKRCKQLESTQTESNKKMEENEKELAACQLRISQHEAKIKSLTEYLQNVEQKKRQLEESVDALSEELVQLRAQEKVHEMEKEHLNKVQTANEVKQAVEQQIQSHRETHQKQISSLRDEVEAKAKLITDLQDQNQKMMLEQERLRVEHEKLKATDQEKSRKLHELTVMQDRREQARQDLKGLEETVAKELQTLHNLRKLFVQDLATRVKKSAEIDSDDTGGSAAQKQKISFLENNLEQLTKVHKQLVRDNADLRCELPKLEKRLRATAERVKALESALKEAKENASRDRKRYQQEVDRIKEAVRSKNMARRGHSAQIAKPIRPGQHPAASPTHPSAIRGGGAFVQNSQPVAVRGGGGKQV

[2] = Clearance in rat at 1 mg/kg, iv; type: ADME, organism-based; design: dose 1 mg/kg, route intravenous; settings: in vivo
[3] = target: Kinesin-like protein KIF3A (Homo sapiens, UniProt Q9Y496); assay: Inhibition of cloned human Kif3A
[4] = Induction of apoptosis in human […] cells assessed as caspase 3 activation after 48 hrs by fluorescent assay; type: functional, cell-based
Method in brief: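 A2780 cells seeded 20 000/well, grown overnight, then treated in triplicate 48 h with vehicle or compound, 300 to 0.415 nM (7-point, 3-fold series), 0.1% DMSO final.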

[5] = system: PTX10; assay: Inhibition of tumor growth in paclitaxel-resistant human PTX10 cells carries tubulin mutation xenografted clr:NU/NU-nuBR mouse assessed as change in tumor volume at 100 mg/kg, sc administered q4d x 3 dosing schedule relative to control
[6] = target: Kinesin-like protein KIF14 (Homo sapiens, UniProt Q15058); assay: Inhibition of cloned human Kif14
[7] = Half life in dog at 0.4 mg/kg, iv; type: ADME, organism-based, Canis lupus familiaris; design: dose 0.4 mg/kg, route intravenous; settings: in vivo
[8] = target: Kinesin-like protein KIF1B (Homo sapiens, UniProt O60333); assay: Inhibition of cloned human Kif1B
[9] = Inhibition of tubulin polymerization at 20 uM
Method in brief: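 Tubulin at 2.5 mg/mL with 0.5 mM GTP in 80 mM K-PIPES pH 6.8, 1 mM MgCl2, 1 mM EGTA; compound at 20 µM final from DMSO; 37 °C. Light scattering read at 320 and 340 nm every 30 s for 75 min, with paclitaxel and colchicine (20 µM) controls.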

[10] = Toxicity in human A2780 cells xenografted clr:NU/NU-nuBR mouse assessed as maximum tolerated dose; type: organism-based; settings: in vivo
Method in brief: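 Maximum tolerated dose was set in protocols in naive mice that varied dose, vehicle and frequency, with survival as the end point and peripheral blood counts tracked. The schedule was sc injection every 4 days × 3 in saline acidified to pH 4.0, 100 µL per dose.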

[11] = system: Rattus norvegicus; assay: Acute toxicity in rat at 15 mg/kg, iv; type: organism-based; design: dose 15 mg/kg, route intravenous; settings: in vivo
[12] = Volume of distribution at steady state in dog at 0.4 mg/kg, iv; type: ADME, organism-based, Canis lupus familiaris; design: dose 0.4 mg/kg, route intravenous; settings: in vivo, read-out: Vdss
[13] = Clearance in rhesus monkey at 0.4 mg/kg, iv; type: ADME, organism-based, Macaca mulatta; design: dose 0.4 mg/kg, route intravenous; settings: in vivo
[14] = Dissociation constant, pKa by Sirius GLpKa titrator; type: physicochemical
Method in brief: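 Potentiometric pKa measured on a Sirius GLpKa titrator; mean of n = 3 determinations unless marked as a single determination.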

[15] = Half life in rat at 1 mg/kg, iv; type: ADME, organism-based; design: dose 1 mg/kg, route intravenous; settings: in vivo
[16] = Aqueous solubility at pH 4.3; type: physicochemical; settings: aqueous solution
[17] = target: T2, Kinesin heavy chain isoform 5A (Homo sapiens, UniProt Q12840); assay: Inhibition of cloned human nKHC
T2 sequence (Q12840 whole entry): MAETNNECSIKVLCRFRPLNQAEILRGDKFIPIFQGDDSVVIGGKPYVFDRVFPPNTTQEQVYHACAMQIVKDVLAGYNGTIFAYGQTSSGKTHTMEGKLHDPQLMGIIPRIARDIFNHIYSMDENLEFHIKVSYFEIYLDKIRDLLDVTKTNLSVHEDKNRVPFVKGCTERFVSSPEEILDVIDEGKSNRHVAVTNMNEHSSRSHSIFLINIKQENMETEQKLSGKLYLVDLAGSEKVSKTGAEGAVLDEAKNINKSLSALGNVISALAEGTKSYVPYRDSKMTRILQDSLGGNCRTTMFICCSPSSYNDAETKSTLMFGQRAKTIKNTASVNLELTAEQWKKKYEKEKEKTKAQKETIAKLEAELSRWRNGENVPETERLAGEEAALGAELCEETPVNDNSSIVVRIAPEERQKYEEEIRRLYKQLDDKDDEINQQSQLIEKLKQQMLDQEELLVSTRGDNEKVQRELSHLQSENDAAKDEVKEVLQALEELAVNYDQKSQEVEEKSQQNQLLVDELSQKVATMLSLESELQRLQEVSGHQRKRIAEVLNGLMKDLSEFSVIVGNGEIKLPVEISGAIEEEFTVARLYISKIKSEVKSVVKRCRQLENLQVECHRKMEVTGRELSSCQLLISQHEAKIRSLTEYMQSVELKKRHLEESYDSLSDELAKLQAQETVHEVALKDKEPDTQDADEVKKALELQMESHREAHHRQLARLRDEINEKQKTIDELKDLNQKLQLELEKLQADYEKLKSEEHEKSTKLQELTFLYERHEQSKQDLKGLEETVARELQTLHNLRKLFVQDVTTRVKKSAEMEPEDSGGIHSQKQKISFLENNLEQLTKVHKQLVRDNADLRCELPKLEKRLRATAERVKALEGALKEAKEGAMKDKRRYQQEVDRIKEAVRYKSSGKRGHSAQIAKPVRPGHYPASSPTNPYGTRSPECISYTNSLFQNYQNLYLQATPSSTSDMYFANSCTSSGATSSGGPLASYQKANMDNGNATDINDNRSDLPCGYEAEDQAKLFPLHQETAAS

Chain of Kinesin-like protein KIF3A (Q9Y496 whole entry): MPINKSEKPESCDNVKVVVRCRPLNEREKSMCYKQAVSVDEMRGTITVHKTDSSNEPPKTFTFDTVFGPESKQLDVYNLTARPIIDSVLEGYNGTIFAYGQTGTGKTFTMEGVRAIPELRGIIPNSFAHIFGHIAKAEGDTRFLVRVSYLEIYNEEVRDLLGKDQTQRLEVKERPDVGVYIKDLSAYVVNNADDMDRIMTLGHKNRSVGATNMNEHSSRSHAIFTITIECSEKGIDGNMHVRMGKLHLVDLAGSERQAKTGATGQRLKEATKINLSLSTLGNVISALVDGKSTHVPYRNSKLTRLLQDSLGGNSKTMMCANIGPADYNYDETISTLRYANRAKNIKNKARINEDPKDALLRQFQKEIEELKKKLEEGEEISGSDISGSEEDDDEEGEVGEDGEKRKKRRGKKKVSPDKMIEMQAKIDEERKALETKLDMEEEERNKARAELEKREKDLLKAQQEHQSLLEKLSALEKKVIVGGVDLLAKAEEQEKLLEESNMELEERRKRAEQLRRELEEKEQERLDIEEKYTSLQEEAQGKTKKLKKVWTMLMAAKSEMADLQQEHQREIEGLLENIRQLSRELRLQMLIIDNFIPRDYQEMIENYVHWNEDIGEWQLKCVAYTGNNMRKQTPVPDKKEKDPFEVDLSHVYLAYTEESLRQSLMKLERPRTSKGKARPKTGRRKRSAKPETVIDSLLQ
Chain of Kinesin-like protein KIF1B (O60333 whole entry): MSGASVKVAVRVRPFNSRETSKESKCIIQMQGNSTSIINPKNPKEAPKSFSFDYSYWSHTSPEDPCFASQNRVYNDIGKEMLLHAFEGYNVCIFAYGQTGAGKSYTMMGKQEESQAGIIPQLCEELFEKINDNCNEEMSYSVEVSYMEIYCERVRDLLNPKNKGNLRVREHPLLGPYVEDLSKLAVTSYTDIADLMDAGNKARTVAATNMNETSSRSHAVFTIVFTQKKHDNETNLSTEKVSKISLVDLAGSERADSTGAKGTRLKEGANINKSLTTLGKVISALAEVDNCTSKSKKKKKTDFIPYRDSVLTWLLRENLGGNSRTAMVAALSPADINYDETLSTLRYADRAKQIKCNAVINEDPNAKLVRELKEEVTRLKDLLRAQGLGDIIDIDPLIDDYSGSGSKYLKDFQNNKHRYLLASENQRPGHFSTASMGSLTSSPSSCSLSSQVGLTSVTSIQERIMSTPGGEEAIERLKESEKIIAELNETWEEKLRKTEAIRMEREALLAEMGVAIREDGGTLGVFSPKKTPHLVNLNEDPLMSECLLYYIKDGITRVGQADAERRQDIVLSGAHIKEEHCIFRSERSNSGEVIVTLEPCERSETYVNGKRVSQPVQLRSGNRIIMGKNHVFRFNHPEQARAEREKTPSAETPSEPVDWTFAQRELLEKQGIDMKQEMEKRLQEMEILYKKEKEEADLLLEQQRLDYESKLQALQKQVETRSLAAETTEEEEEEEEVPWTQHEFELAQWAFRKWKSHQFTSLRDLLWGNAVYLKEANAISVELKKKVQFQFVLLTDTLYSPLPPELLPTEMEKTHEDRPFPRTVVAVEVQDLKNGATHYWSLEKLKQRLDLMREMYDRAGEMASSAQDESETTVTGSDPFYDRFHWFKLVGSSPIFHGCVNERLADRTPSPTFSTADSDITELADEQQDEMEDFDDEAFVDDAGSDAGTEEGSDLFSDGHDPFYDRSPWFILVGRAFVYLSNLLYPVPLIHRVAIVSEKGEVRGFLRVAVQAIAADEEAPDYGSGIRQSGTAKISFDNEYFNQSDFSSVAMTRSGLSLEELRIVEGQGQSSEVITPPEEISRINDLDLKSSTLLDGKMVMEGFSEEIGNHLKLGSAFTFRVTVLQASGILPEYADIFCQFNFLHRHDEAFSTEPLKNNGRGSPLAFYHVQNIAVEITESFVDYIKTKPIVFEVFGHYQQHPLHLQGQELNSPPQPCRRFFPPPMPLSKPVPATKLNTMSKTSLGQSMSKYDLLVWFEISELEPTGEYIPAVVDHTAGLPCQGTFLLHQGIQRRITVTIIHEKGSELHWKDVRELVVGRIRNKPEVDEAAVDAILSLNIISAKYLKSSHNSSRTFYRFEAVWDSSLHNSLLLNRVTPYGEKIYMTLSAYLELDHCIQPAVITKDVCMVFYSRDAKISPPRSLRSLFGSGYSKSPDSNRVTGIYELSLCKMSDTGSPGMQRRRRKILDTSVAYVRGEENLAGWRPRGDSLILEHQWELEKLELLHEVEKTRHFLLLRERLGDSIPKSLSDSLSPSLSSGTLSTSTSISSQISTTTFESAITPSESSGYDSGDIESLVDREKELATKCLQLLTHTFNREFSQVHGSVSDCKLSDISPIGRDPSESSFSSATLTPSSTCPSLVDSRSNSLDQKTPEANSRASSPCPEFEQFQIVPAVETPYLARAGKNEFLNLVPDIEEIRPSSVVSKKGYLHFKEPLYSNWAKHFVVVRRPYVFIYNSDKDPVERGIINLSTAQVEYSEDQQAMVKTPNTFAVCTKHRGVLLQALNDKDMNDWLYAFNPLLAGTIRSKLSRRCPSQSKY
Chain of Kinesin-like protein KIF14 (Q15058 whole entry): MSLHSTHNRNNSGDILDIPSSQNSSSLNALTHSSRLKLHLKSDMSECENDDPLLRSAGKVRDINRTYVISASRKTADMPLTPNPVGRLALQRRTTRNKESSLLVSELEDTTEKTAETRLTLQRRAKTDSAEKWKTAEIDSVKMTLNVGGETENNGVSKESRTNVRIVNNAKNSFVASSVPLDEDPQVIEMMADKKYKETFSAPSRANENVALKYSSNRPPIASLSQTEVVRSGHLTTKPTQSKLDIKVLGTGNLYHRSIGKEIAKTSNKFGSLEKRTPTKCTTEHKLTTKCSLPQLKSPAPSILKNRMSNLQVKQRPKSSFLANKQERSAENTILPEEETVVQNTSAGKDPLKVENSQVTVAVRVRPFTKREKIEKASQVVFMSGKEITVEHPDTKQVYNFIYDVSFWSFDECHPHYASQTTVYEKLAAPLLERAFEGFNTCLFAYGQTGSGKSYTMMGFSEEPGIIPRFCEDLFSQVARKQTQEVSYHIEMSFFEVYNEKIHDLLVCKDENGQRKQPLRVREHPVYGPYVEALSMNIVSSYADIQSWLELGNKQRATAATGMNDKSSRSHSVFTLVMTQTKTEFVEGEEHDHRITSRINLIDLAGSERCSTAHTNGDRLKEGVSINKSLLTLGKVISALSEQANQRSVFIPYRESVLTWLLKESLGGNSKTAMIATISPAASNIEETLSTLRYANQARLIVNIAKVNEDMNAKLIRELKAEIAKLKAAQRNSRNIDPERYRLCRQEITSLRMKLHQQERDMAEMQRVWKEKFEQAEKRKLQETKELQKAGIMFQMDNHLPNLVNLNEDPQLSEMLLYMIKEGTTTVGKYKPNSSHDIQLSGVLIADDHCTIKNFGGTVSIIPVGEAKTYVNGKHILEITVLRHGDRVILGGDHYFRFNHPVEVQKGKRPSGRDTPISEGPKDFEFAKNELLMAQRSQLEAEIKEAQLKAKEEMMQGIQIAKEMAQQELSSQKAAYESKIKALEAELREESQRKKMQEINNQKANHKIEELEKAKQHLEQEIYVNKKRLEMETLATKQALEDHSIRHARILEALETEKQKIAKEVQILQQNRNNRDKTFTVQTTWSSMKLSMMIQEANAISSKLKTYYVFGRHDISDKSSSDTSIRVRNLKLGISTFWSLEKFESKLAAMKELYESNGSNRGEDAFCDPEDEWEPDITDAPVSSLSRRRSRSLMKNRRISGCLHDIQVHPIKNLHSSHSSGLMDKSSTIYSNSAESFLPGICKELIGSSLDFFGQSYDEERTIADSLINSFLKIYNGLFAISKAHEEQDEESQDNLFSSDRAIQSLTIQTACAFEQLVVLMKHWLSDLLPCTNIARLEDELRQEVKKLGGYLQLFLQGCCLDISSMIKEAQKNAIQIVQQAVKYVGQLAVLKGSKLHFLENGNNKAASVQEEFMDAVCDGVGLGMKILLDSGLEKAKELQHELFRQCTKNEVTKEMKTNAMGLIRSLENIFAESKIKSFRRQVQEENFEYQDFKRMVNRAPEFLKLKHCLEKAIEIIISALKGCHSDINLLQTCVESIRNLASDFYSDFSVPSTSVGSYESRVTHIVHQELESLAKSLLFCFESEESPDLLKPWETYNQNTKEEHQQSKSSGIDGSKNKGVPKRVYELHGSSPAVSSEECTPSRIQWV

For `CN1CC[C@H](N(C)C(=O)N2CC(c3cc(F)ccc3F)=C[C@@]2(CO)c2ccccc2)[C@H](F)C1`, the IC50 [1] was over 50 µM, the clearance [2] was 66.7 mL/min/kg and the IC50 [3] was over 50 µM. For the same molecule, the EC50 [4] was 0.0027 µM, the Activity [5] was “Active” and the IC50 [6] was over 50 µM. The half-life [7] was 2 h, the IC50 [8] was over 50 µM and the Activity [9] was “inactive”. For the same molecule, the MTD [10] was 100 mg/kg, the Activity [11] was “Non-toxic” and the Vd [12] was 1.6 L/kg. It also gave a clearance [13] of 23.1 mL/min/kg, a pKa [14] of 7.6 and a half-life [15] of 1 h. For the same molecule, the solubility [16] was over 50 mg/mL and the IC50 [17] was over 50 µM.
